High-throughput results as filed in PubChem.
Only some compounds are listed: those with a hit (about 2.2% of all), similar ones and a draw of the others.
APP 5UTR inh = inhibitors of APP translation via 5'UTR reporter, primary screen, APP 5'UTR luciferase, SH-SY5Y cells; AID 1285, 2008; inhibition, % at 2 µM; SH-SY5Y APP 5'UTR-luciferase reporter, luminescence; 190,000 compounds, 0.82% hits;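 active = inhibition above a set limit, derived from the sample mean plus 3 SD, cut at about 45% in these data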
b-catenin transl = modulators of beta-catenin nuclear translocation, primary screen, imaging, HeLa cells, immunofluorescence, high-content. 190,000 compounds, 0.3% hits. nuclear translocation activity, % at 5 µM. AID 1665, 2009;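 active = nuclear translocation activity above 50% at 5 µM, with a well cell count of 50 or more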;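 note: per-cell ratio of nuclear to cytoplasmic median beta-catenin stain intensity; plate controls were DMSO negative control for no effect and GSK-3 inhibitor IX positive control for full effect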
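Test system: human HeLa cells, endogenous beta-catenin. Times: 24 h compound exposure, 37°C. Measured by: beta-catenin immunofluorescence imaging with DAPI.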
Ba/F3 V617F tox = reduced viability of JAK2V617F-dependent Ba/F3 cells, primary screen, JAK2V617F inhibitor project, cell-based, Ba/F3 EpoR-JAK2V617F, luminescence | ATP luminescence | inhibition, % at 5.6 µM | 220,000 compounds, 1.1% hits;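 active = inhibition above the campaign mean plus 3 SD over all tested compounds, cut at about 24% in these data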;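 note: cytokine-independent growth of Ba/F3 cells driven by EpoR plus mutant JAK2; 0% = DMSO-treated cells and 100% = JAK inhibitor I control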
BaF3 parental = parental Ba/F3 cell viability inhibition, counter-screen for JAK2V617F inhibitor project, murine pro-B, CellTiter-Glo luminescence; CellTiter-Glo ATP luminescence; inhibition, % at 5.6 µM; 220,000 compounds, 1.1% hits; AID 1486, 2009;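 active = inhibition above a per-campaign cutoff, the mean inhibition of all tested compounds plus 3 SD, cut at about 27% in these data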;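 note: 0% = DMSO wells and 100% = JAK Inhibitor I control wells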
IEC-6 cytotox = cytotoxicity in IEC-6 intestinal epithelial cells, primary screen, cytotoxicity control for KLF5 inhibitor project, cell-based, luminescence; inhibition, % at 5 µM; IEC-6 cytotoxicity, luminescence viability; 290,000 compounds, 0.78% hits;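 note: 0% = plate median of test compound wells and 100% = cytotoxic reference compound wells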
MT stabilizer = microtubule stabilizers in HeLa cells, primary screen, imaging, high-content imaging; HeLa tubulin immunostaining HCS, 24 h; share of cells brighter than vehicle mean+2SD; 200,000 compounds, 0.83% hits; AID 2205, 2009; % tubulin-high responders, % at 10 µM;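 active = plate Z-score above 3 for both tubulin-high and condensed-nucleus cell shares, with cell loss under 80%, at 10 µM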;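 note: anti alpha tubulin signal scored within the nucleus-defined area of each cell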
IEC-6 cytotox cf = cytotoxic compounds in IEC-6 epithelial cells, confirmation, cytotoxicity control, cell-based, luminescence; inhibition, % at 5 µM; 1,900 compounds, 63% hits; IEC-6 rat intestinal epithelial viability; AID 1907, 2009; shares compounds with IEC-6 cytotox;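 note: 0% = vehicle and 100% = reference cytotoxic drug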
The depositor's hits bear a star; . = no result shown. Cut-off read from the data, not from the text of the source, unless noted: active = inhibition above about 22%; inactive = the rest.

SMILES	APP 5UTR inh	b-catenin transl	Ba/F3 V617F tox	BaF3 parental	IEC-6 cytotox	MT stabilizer	IEC-6 cytotox cf
Cc1ccc(-n2nnnc2Sc2ccc(S(=O)(=O)NCCN(C)C)cc2[N+](=O)[O-])cc1	36	6	96*	68*	28*	3	47*
C/C(=N\Nc1ccccc1C(=O)O)c1ccncc1	.	.	.	.	-9	.	.
CCn1cc(CN2CCN(Cc3ccccc3)C(CCO)C2)c2ccccc21 (stereo not given)	.	.	.	.	0	.	.
COc1ccc(/C=N/NC(=O)CCC(=O)Nc2ccccc2)cc1OC	-6	0	-3	1	-2	2	.
CC(=O)N(c1ccccc1C)C1CCCC1	-10	-6	2	4	1	3	.
Cc1cccc(Nc2nc(NCc3ccco3)nc(N3CCOCC3)n2)c1	22	2	-2	8	31*	3	12
Cc1ccccc1NC(=O)c1ccc([N+](=O)[O-])o1	-2	8	-3	-2	20	3	.
O=C(Nc1ccc(NC(=O)c2ccc([N+](=O)[O-])o2)cc1Cl)c1ccco1	.	.	.	.	101*	.	27*
NC(=S)NNc1c(F)c(F)c(F)c(F)c1F	18	1	30*	35*	49*	4	-9
CCN1CCN(C(=O)c2cc(=O)c3cc(C)ccc3o2)CC1	.	.	.	.	2	.	.
Cc1ccc2nc(Nc3ccc(Cl)cc3)c3nncn3c2c1	.	.	.	.	6	.	.
Cc1cc(C)cc(NS(=O)(=O)c2ccc3c(c2)c(=O)n(C)c(=O)n3C)c1	15	0	49*	67*	35*	2	33*
CCc1ccc(NC(=S)N(CCCN2CCN(C)CC2)Cc2cccs2)cc1	-14	-4	3	11	-1	2	.
CCOC(=O)C(C)NC(=O)c1cn(-c2ccc(OC)cc2)c(=O)c2ccccc12 (stereo not given)	.	.	.	.	2	.	.
CSc1cc(C)c(OCC(=O)Nc2c(C)nn(C)c2C)c(C)c1	.	.	.	.	2	.	.
CCCSc1nnc(Sc2nnnn2-c2ccccc2)s1	94*	-8	82*	95*	42*	9	26*
COC(=O)Nc1nc(-c2ccccc2)c(C(=O)c2ccccc2)s1	95*	162*	80*	78*	84*	12	56*
Cc1ccc(NC(=O)C2CCN(S(=O)(=O)c3ccc(N4CCCC4=O)cc3)CC2)cc1Cl	.	.	.	.	27*	.	13
COc1ccc(S(=O)(=O)Nc2cc3c(C(C)=O)c(C)oc3c3ccccc23)cc1	92*	.	79*	78*	83*	11	55*
CCc1nn(C(C)C(=O)N2CCN(c3ccc(OC)cc3)CC2)c(=O)c2cc3occc3n12 (stereo not given)	.	.	.	.	44*	.	24*
O=CC1=C(c2ccccc2)Oc2ccccc2O1	.	.	.	.	-1	.	.
CCOc1ccc(S(=O)(=O)Nc2cc(SCC(=O)O)c(O)c3ccccc23)cc1	.	.	.	.	49*	.	1
Cc1nc2ccc(C(=O)N3c4ccccc4CC3C)cc2s1 (stereo not given)	4	6	3	12	25*	19*	34*
Cn1cc([N+](=O)[O-])c(C(=O)Nc2sc3c(c2C#N)CCC3)n1	.	.	.	.	92*	.	29*
CCC1CCCCN1C(=O)c1cc(COc2ccc3ncccc3c2)on1 (stereo not given)	12	2	68*	68*	23*	1	15
SMILES	APP 5UTR inh	b-catenin transl	Ba/F3 V617F tox	BaF3 parental	IEC-6 cytotox	MT stabilizer	IEC-6 cytotox cf
Cc1nc(NC(=O)CN2CC(C)OC(C)C2)sc1C(=O)N(C)C (stereo not given)	.	.	.	.	-4	.	.
CCO[C@@H]1OC(C(=O)Nc2ccccc2)=C[C@H](c2coc3ccccc3c2=O)[C@H]1CCCO	4	-2	6	-4	25*	1	5
N#CC1=C(N)NC(SCC(=O)O)=C(C#N)C12CCCC2	5	-6	-4	-1	-5	7	.
COC(=O)c1sccc1NC(=O)c1cc(-c2cccc(C)c2)nc2ccccc12	-9	-4	4	8	2	15	.
Cc1cc2nnc(SCC(=O)NCc3cccs3)n2c2ccccc12	4	45	31*	40*	34*	42*	24*
O=c1c2ccccc2nc(SCCN2CCCCC2)n1CCc1ccccc1	12	0	8	12	22*	2	9
CN(CC1CCCO1)S(=O)(=O)c1ccc(C(=O)Nc2nc(-c3ccccn3)cs2)cc1 (stereo not given)	74*	-1	70*	61*	57*	7	52*
COc1ccc(-c2csc(NC(C)=O)n2)cc1OC	-8	-3	-1	5	-4	2	.
Cc1ccc(S(=O)(=O)N2CCOc3ccccc32)c(C)c1NS(C)(=O)=O	.	.	.	.	6	.	.
Nc1ccc(-c2cnc(-c3ccc(N)cc3)nc2)cc1	-126	0	9	12	6	8	.
Cc1onc(C(=O)Nc2cccnc2Cl)c1[N+](=O)[O-]	-13	1	-2	2	7	3	.
CC(C)(C)OC(=O)N1CCC[C@H]1C(=O)N/N=C/c1ccc2ncccc2c1	.	0	3	-6	3	.	.
O=c1nccc(N/N=C/c2ccccc2O)[nH]1	.	.	.	.	96*	.	16
O=C(Nc1ccc2c(c1)CN(Cc1ccc(CO)o1)CC2)c1ccc(C(F)(F)F)cc1	.	.	.	.	-4	.	.
COc1cccc(Cn2c(NCc3cccnc3)nc3c2c(=O)n(C)c(=O)n3C)c1	33	0	91*	90*	88*	2	81*
CCCn1c(SCC(=O)NC2CCCC(C)C2C)n[nH]c1=O (stereo not given)	-9	.	2	8	-4	2	.
COc1ccccc1C1NC(=O)c2ccccc2O1 (stereo not given)	.	.	.	.	-5	.	.
COc1ccc(-c2nc(-c3ccccn3)ncc2S(C)(=O)=O)cc1	11	-4	1	11	2	2	.
COc1ccc(NC(=O)C(Cl)=C(Cl)Cl)cn1	30	0	1	-3	12	6	.
CCOc1cc(/C=C(\C#N)C(=O)Nc2ccccc2C(=O)O)ccc1OC(=O)c1ccc(C)cc1	.	.	.	.	-2	.	.
O=C(c1cc(COc2cccc3cnccc23)on1)N1CCCC(CCCO)C1 (stereo not given)	.	.	.	.	23*	.	25*
CC(C)CC(C(=O)NC(C)(C)C)N(Cc1ccccc1Cl)C(=O)c1snc(C(N)=O)c1N (stereo not given)	.	.	.	.	-3	.	.
CC(C)(C)C(=O)/C(=C/c1ccc(Cl)cc1)n1cncn1	.	.	.	.	29*	.	19
COc1ccc(/C(C)=N/NC(=O)c2nnn(-c3nonc3N)c2CN(C)c2ccccc2)cc1	.	.	.	.	1	.	.
COc1cc(/C=N/Nc2nncn2/N=C/c2ccc(O)c(OC)c2)ccc1O	-29	-3	3	6	8	3	.
